# Screens deposited in PubChem BioAssay by several laboratories.
# Measles CPE: compounds protecting cells from measles virus cytopathic effect, primary screen, measles RdRp inhibitor project, single point, MLSMR library, absorbance; Measles virus-infected cells, CPE protection; protection (pct of control), % at 4 µM; 140,000 compounds, 1.5% hits; in the data active = protection mostly above about 24%, no sharp cut-off; inactive = mostly below about 26%
# RAM network inh: inhibitors of the yeast RAM network, primary screen, dse1pr::URA3 reporter, 5-FOA selection; S. cerevisiae dse1pr::URA3 reporter, 5-FOA growth OD615, 2 d; analog-sensitive cbk1-as2 kinase mutant strain; inhibition, % at 50 µM; 190,000 compounds, 1.8% hits; AID 868, 2007;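 active = inhibition above a set limit, 3 SD over mean compound inhibition, cut at about 8.4% in these data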;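 note: 0% = DMSO-only wells with no growth and 100% = 10 µM 1-NA-PP1 full growth; inhibition rescues growth on 5-FOA so higher OD means more RAM inhibition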
# Yeast growth inh: growth inhibitors of yeast BB579 in restrictive medium, primary screen, yeast lifespan-shortening project, S. cerevisiae. OD615, 48 h. inhibition, % at 10 µM. 140,000 compounds, 0.51% hits. AID 804, 2007;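 active = inhibition above a set limit, 3 SD over the mean compound inhibition, cut at about 44% in these data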
#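 controls = amphotericin B 10 µg/mL, positive | assay system = DeaD yeast strain BB579 | schedule = 48 h compound exposure at 30 °C after 4 h preincubation | detection = OD615 turbidity measurement | medium = restrictive CSMM-D medium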
# Yeast life ext: compounds extending yeast replicative lifespan, primary screen, S. cerevisiae, OD615 | S. cerevisiae growth with nicotinamide; deaD strain in restrictive glucose medium | inhibition of the nicotinamide effect, % at 10 µM | 130,000 compounds, 0.68% hits;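 active = inhibition above a set limit, placed 3 SD over the median of all compounds, cut at about 26% in these data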;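 note: 0% = nicotinamide-treated wells and 100% = cells grown without nicotinamide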
#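 Test system – modified budding yeast, DeaD strain · Compound – single dose 10 µM compound, 0.25% DMSO · Times – culture preincubation 4 h, compound exposure 48 h, both 30 °C · Detection – optical density (absorbance) at 615 nm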
# SDO1 yeast rescue: growth rescue of sdo1-depleted yeast, primary screen, S. cerevisiae, bone marrow failure model. z-score at 10 µM. 140,000 compounds, 0.21% hits. S. cerevisiae sdo1-depleted JHY4D growth rescue, OD600 30 h; stronger effect = higher value; pdr5 snq2 efflux-pump mutant strain;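 active = z-score above 3 at both the 24 hr and the 30 hr optical density reads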;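 note: z-score against mean and SD of all compound wells on the same plate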
# * hit, by the source's call; · = not tested or not shown. This is a sample that favours compounds with a hit; in the whole collection about 3.8% have one here.
SMILES,Measles CPE,RAM network inh,Yeast growth inh,Yeast life ext,SDO1 yeast rescue
CNC(=O)/C(C#N)=C/c1ccc(-c2ccccc2[N+](=O)[O-])o1,·,4.4,·,·,·
Cc1ccc(S(=O)(=O)Nc2ccc(N=Nc3ccc(O)cc3)cc2)cc1,3.8,10.9*,-16.9,-5.1,-1.3
Cc1cnc(NC(=O)CSc2nnc(Cc3ccccc3)n2C)s1,15.1,0.9,-50.9,-3.5,0.62
Cc1cc(NCCN2CCOCC2)n2nc(C)c(-c3ccccc3)c2n1,3.1,2.6,-4.2,-13.4,0.2
Cc1c(N=C2SC(CC(=O)Nc3ccccc3)C(=O)N2CCN2CCOCC2)c(=O)n(-c2ccccc2)n1C (centres undefined),·,2.5,·,·,·
CC1(C(=O)NC2CCCCCCC2)CC1(Cl)Cl (centres undefined),4.0,2.1,-22.0,2.9,0.61
CC1=NCCN1S(=O)(=O)c1ccccc1[N+](=O)[O-],·,3.1,·,·,·
Cc1ccc(NC(=O)c2oc3ccc(S(=O)(=O)N4CCOCC4)cc3c2C)c(C)c1,·,9.4*,·,·,·
O=C(NCC(c1cccs1)N1CCOCC1)c1ccc(Cl)c([N+](=O)[O-])c1 (centres undefined),5.1,0.5,-6.0,-0.3,0.33
COc1ccc(C(=O)N[C@H](C(=O)NCc2cccs2)C(C)C)cc1,·,-0.1,·,·,·
CCN(CC)c1ccc(C=C2C(=O)OC3(CCCCC3)OC2=O)cc1,·,1.2,·,·,·
CCN(CCO)Cc1cc(=O)oc2cc3c(cc12)CCC3,·,2.8,·,·,·
NC(=O)Nc1ccc(C(=O)OCC(=O)Nc2ccc([N+](=O)[O-])cc2C(F)(F)F)cc1,10.3,2.5,-5.8,-3.0,0.76
Cc1ccc(S(=O)(=O)NNC(=O)C2COc3ccccc3O2)cc1C (centres undefined),·,1.8,·,·,·
Nc1nc(-c2ccccc2)c(N=Nc2cccc3ccccc23)s1,11.3,4.8,-38.5,2.6,-1.23
O=C(COC(=O)c1n[nH]c2ccccc12)NC(=O)NCc1ccco1,24.8*,1.9,-28.6,-2.7,0.2
CSc1ncc(Cl)c(C(=O)Nc2nnc(SC/C=C/c3ccccc3)s2)n1,50.8*,4.8,11.2,-6.6,-0.27
COc1ccc(Cn2nnnc2C(c2cccs2)N2CCOCC2)cc1 (centres undefined),11.4,1.4,-1.6,2.0,-0.05
CC(C)OCCCNS(=O)(=O)c1ccc2ccccc2c1,30.1*,-0.7,-40.9,108.4*,-0.26
CC(=O)[C@H]1[C@@H]2C(=O)N(c3cccc(Cl)c3)C(=O)[C@@H]2[C@H]2c3ccccc3C=CN21,2.7,2.0,-47.6,-8.6,0.15
COc1ccccc1N1CCN(C(CNS(=O)(=O)c2ccccc2)c2cccnc2)CC1 (centres undefined),33.1*,-0.1,-40.8,-7.0,1.37
COc1cccc(NC(=O)N2CCC(N3CCCCC3)CC2)c1,15.2,0.6,-25.2,-3.7,-0.43
Cc1ccc2cccnc2c1N,·,2.4,·,·,·
N/C(=N\c1nc2c(c(=O)[nH]1)CCC2)Nc1ccccc1,48.2*,1.3,-18.1,-3.7,-0.19
CCOC(=O)CCSc1nc(C)c2ccccc2n1,56.4*,1.7,-48.8,-15.3,0.22
SMILES,Measles CPE,RAM network inh,Yeast growth inh,Yeast life ext,SDO1 yeast rescue
CC(C)C[C@H](NC(=O)Nc1cccc(Br)c1)C(=O)O,63.3*,2.1,3.6,1.9,-0.13
COC(=O)c1sccc1-c1ccc(C(=O)Nc2cccc(Cl)c2)o1,5.7,9.8*,-44.4,-10.2,-1.7
COCCCNC(=O)CN(c1ccc(OC)cc1)S(=O)(=O)c1ccc(NC(C)=O)cc1,53.4*,2.3,7.5,-8.0,0.61
Cc1cc(NS(=O)(=O)c2ccc(NC(=S)NC(=O)c3cccnc3)cc2)no1,·,9.3*,·,·,·
Cc1cc(S(=O)(=O)NCC(c2ccccc2)c2ccccc2)ccc1-n1cnnn1,23.2*,1.7,-38.5,-6.7,-2.21
Cc1ccccc1NC(=O)C(=Cc1ccc(C(=O)O)cc1)C(=O)Nc1ccccc1C,·,10.7*,·,·,·
COc1ccc(-c2cc(C(F)(F)F)nc(SCc3cccc(C(=O)O)c3)n2)cc1,6.6,3.8,-34.1,-8.7,-0.14
COc1cc(/C=N/NC(=O)c2ccncc2)ccc1OC(=O)c1ccc([N+](=O)[O-])cc1,15.6,3.5,-9.8,44.0*,0.42
O=C(c1ccccc1)c1nn(-c2ccc(Cl)cc2)c(=O)cc1C(F)(F)F,11.2,5.0,-13.8,32.0*,-1.19
CCOCCn1c(COc2ccc(C)cc2)nc2ccccc21,29.0*,-0.5,0.4,-1.4,-0.86
Cc1ccc2nc(N3C(=O)C(O)=C(C(=O)c4ccco4)C3c3cccs3)sc2c1 (centres undefined),6.8,4.7,-31.0,61.5*,1.21
C=CCn1c(=O)[nH]c2cc(C(=O)N3CCN(c4ccc(C(C)=O)cc4)CC3)ccc2c1=O,7.2,2.8,-45.8,55.3*,-0.22
N#CC(C#N)=C1CCc2ccccc2N1,58.8*,-0.4,9.6,·,1.09
CCOC(=O)c1c(C)n(C)c2ccc(OC(=O)c3ccoc3)cc12,39.4*,3.9,-40.7,-24.1,0.63
CC(=O)C1=C(O)C(=O)N(Cc2ccco2)C1c1ccccc1 (centres undefined),33.5*,1.9,-30.4,-2.7,0.67
Cc1n[nH]c(=O)n1-c1cccc(C(F)(F)F)c1,10.8,2.7,-10.5,74.8*,-0.45
COc1ccc(-c2nc(CCl)cs2)cc1OC,·,-0.2,·,·,·
Cc1c(F)cccc1NC(=O)CCCCCC1NC(=O)NC1C (centres undefined),·,-0.7,·,·,·
CCOc1ccc(/C=C/C(=O)c2c(O)c3ccccc3oc2=O)cc1,4.6,2.9,-71.3,80.3*,0.05
O=C(N/C(=C/c1cccnc1)C(=O)N1CCOCC1)c1ccccc1Br,9.1,0.9,-6.8,-1.4,0.31
CCN(CC)c1ccc(/C=N/NC(=S)NCc2ccccc2)cc1,6.8,-0.3,11.7,-11.5,-1.2
Cc1cc(NCCN2CCOCC2)n2ncc(-c3ccccc3)c2n1,5.0,0.7,13.0,42.4*,-0.21
CCOC(=O)c1cc2c(ccn2C)n1Cc1ccc(C#N)cc1,·,10.4*,·,·,·
CCn1ncc(Br)c1C(=O)Nc1ccc(C(=O)OC(C)C)cc1,38.3*,1.7,-36.3,-16.6,-1.06
CCCCC(=O)Nc1ccc(C(=O)N2CCN(C)CC2)cc1,6.3,0.1,-37.9,-20.1,-0.47
SMILES,Measles CPE,RAM network inh,Yeast growth inh,Yeast life ext,SDO1 yeast rescue
Cc1nc(CCNC(=O)Cc2ccc(Cl)cc2)cs1,38.9*,-0.3,-3.1,-8.0,1.67
Cc1cc2cc(CNS(=O)(=O)c3ccc4ccccc4c3)ccc2n1C,8.4,3.8,-12.6,-4.3,0.32
O=C(CCc1nnc(-c2ccc3c(c2)OCO3)o1)N1CCC(c2ccc(F)cc2)C1 (centres undefined),·,5.2,·,·,·
Cc1ccc(Cl)cc1NC(=S)NCCCSC1CCCCC1,·,7.5,·,·,·
CC(=O)Nc1nc2ccccc2n1CCOc1ccccc1,29.1,-0.1,24.4,-6.1,0.46
CC(=O)Nc1ccc([N+](=O)[O-])cn1,4.6,1.5,-47.8,1.3,-0.53
